19 sequences from the EternaBench riboswitch data can be followed below.

This data set deals with MS2 coat protein. Kind of data set: apparent Kd, MS2 coat protein; higher = weaker binding; RNA-MaP array; tryptophan 2.4 mM where present. The gist of the method: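 Each design was made on Illumina sequencing-chip clusters by stalled E. coli RNA polymerase and titrated with SNAP-549-labelled MS2 coat protein from 0.7 or 1.5 nM, doubling to 3 µM, in the absence and then the presence of constant ligand. The buffer was 100 mM Tris-HCl pH 7.5, 80 mM KCl, 4 mM MgCl2, BSA, DTT, yeast tRNA and Tween-20. The apparent Kd is the median of filtered per-cluster fits of binding curves, with green signal normalised to red-channel RNA signal and control-cluster median Fmax.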

[1] abbreviates: designed as: ON switch for tryptophan, no ligand.
[2] abbreviates: ligand present: tryptophan, designed as: ON switch for tryptophan.
[3] abbreviates: designed as: OFF switch for tryptophan, no ligand.
[4] abbreviates: ligand present: tryptophan, designed as: OFF switch for tryptophan.

What is called apparent Kd is the concentration giving half-maximal binding under the conditions of the assay. As for “GGCUUCAACUCGGCCGCCACUGGUGAUCCUCAUGUACAUGAGGAUCACCCAUGUACAUGAGACUACAGGACCGGGAGAUCAGCAA”, the “apparent Kd” value was determined as 8.34 nM under setting [1] and 7.7 nM under setting [2].
“AAUAACAUGAGGAUCACCCAUGUAAGUAAACGAGGACCGGUACGGCCGCCACUCGAAUAAAUAAAGUACCGGUAAGAUCCAGGGA”: the “apparent Kd” value came out at 14.8 nM under setting [1] and 16.8 nM under setting [2].
The like results for “CAAUGCAGGUCGGCCGCCACUACACACAUGAGGAUCACCCAUGUAGUUACUGGGUGAAGUGGCAGUAGGACCGGGACCUGCAUAA” were, in that order, 373 nM and 265 nM.
Turning to “AAUGUAUGGCACAUGAGGAUCACCCAUGUGCGAGGACCGGUACGGCCGCCACUCGGUCAAGGGAUCUUACCUCUAUACAUUAAUG”, the “apparent Kd” value turned out to be 10.4 nM under setting [3] and 18.8 nM under setting [4].
“UUCAGCUAGUCGGCCGCCACUACAUGAGGAUCACCCAUGUAAUCCUAACACUGCUUCGGCAGUGGUAGGACCGGGACUAGCUGAG”: the “apparent Kd” value by setting is: under setting [3], 10.6 nM; under setting [4], 17.1 nM.
As to “CGAGUAAGAACAAUCGAAUAACGGUUUUCGCGAGGACCGGUACGGCCGCCACUCGUGUGAAAUAACACAUGAGGAUCACCCAUGU”, the “apparent Kd” value by setting is: under setting [1], 23.1 nM; under setting [2], 20 nM.
For “CUACAUUUGUAGAAACCGGUCAACAAUAUUCGAGGACCGGUACGGCCGCCACUCGUAUAAUUUAAUACAUGAGGAUCACCCAUGU” the same measures were 14.8 nM and 15.9 nM.
Turning to “AGAUUCGACACGGCCGCCACUUGUGGUGGAUUAUCCUAUGUAAGACAUGAGGAUCACCCAUGUACAAGGACCGGGUGUUGAGUCU”, the “apparent Kd” value is, setting by setting: under setting [3], 308 nM; under setting [4], 93.1 nM.
As to “AUUACAUGAGCAUCAGCACAUGAGGAUCACCGAGGACCGGUACGGCCGCCACUCGACACAUGAGGAUCACCCAUGUGUUGUUGUU”, the “apparent Kd” value was 286 nM under setting [3] and 244 nM under setting [4].
Consider “GGACUCGUCACGGCCGCCACUGCGGUGGUGUGACAUGAGGAUCACCCAUGUUGUCAUGCGGCCCUUAGGACCGGGUGUCGCGUCC”, for which the “apparent Kd” value by setting is: under setting [3], 63.1 nM; under setting [4], 67.1 nM.
With “UGUACCAUGUCGGCCGCCACUCAUGAUAAACAUGAGGAUCACCCAUGUAGCGUCAAAGACGCUAUGAGGACCGGGACAUGGUACU”, the “apparent Kd” value runs as follows: under setting [1], 35 nM; under setting [2], 12.2 nM.
With “ACGUCGCAUAGGAAAACUAUGUGACGAAAUCGAGGACCGGUACGGCCGCCACUCGUCCUCAACAUGAGGAUCACCCAUGUAAUAA”, the “apparent Kd” value by setting is: under setting [3], 18.7 nM; under setting [4], 36.6 nM.
For “AUAUAUACAUGAGGAUCACCCAUGUUAUUUCGAGGACCGGUACGGCCGCCACUCGAUAGAGUAGAAGUAACAUUUGUUAGAUGAU”, the “apparent Kd” value under setting [1] was 21.6 nM and the “apparent Kd” value under setting [2] came to 13.2 nM.
Regarding “AAAAUAAUGGCGGCCGCCACUAACUCAUAUACAUCAUGUACAUGAGGAUCACCCAUGUAGGUGUAUAGGACCGGGCCAUAAUUAA”, the “apparent Kd” value by setting is: under setting [3], 18.6 nM; under setting [4], 25.6 nM.
Consider “CUCCCGUGGUCGGCCGCCACUGGAGGCCUCGCGCGACAUGAGGAUCACCCAUGUUGGCCCGGCUUCAGGACCGGGAUCGCGUGAG”, for which the “apparent Kd” value under setting [1] amounted to 12.4 nM and the “apparent Kd” value under setting [2] was 11.4 nM.
Turning to “GAUAUAUACUCGGCCGCCACUGAGAGAGUCAUGUAAACAUGAGGAUCACCCAUGUAAUAUAUAUACAGGACCGGGAGUAUAUUAA”, the “apparent Kd” value under setting [3] is 14.8 nM and the “apparent Kd” value under setting [4] is 14.2 nM.
For “GGAUUCGGCACGGCCGCCACUGCGGUGGUGUGACAUGAGGAUCACCCAUGUUGUCAUGCGGCCCUUAGGACCGGGUGGCGUUUCC”, the “apparent Kd” value worked out at 49.7 nM under setting [3] and 63.7 nM under setting [4].
For “UAUCGUCAGACGGCCGCCACUAGAACAUGAGGAUCACCCAUGUACUAGUGGCAUACCUCAUGAACUAGGACCGGGUCUGACGAAU” the same measures were 9.33 nM and 9.25 nM.
In the case of “AGCAACAAGUCGGCCGCCACUCUUUUAACAUGAGGAUCACCCAUGUUUAUAUCAUGGUUUUAAUAGAGGACCGGGACAGUUGCAU”, the “apparent Kd” value is, setting by setting: under setting [3], 35.1 nM; under setting [4], 41.8 nM.
